Source: ChEMBL document CHEMBL3102713, “The cytotoxic effect of 2-acylated-1,4-naphthohydroquinones on leukemia/lymphoma cells” (Bioorg Med Chem, 2014)

Tests used:
[1] = Cytotoxicity against human NALM6 cells assessed as cell viability after 72 hrs by MTS assay; assay type: functional, cell-based; details: NALM-6, 72 h
Outline: (§1)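 Cells seeded at 10,000 per well in 96-well plates; leukemia/lymphoma lines in RPMI, Hs27 fibroblasts in DMEM, both with 10% heat-inactivated FBS, penicillin and streptomycin, 37 °C, 5% CO2. Exposed to doubling concentrations from 1.56 to 100 µM for 72 h, then MTS added for 4 h. Absorbance read at 490 nm, reference 650 nm, cell-free background subtracted. Viability expressed relative to 1% DMSO solvent control. Eight replicates. IC50 is the concentration giving 50% inhibition of formazan conversion versus untreated cells.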

CCRF-CEM [2] = assay: Cytotoxicity against human CCRF-CEM cells assessed as cell viability after 72 hrs by MTS assay; assay type: functional, cell-based; outline: as §1
Ramos = assay: Cytotoxicity against human Ramos cells assessed as cell viability after 72 hrs by MTS assay; assay type: functional, cell-based; outline: as §1
HS27 = assay: Cytotoxicity against human HS27 cells assessed as cell viability after 72 hrs by MTS assay; assay type: cell-based; details: HS27, 72 h; outline: as §1
Jurkat = assay: Cytotoxicity against human Jurkat cells assessed as cell viability after 72 hrs by MTS assay; assay type: functional, cell-based; outline: as §1
CCRF-CEM [3] = assay: Induction of apoptosis in human CCRF-CEM cells assessed as caspase 3 activation at 10 uM after 8 hrs by measuring late apoptotic cells using flow cytometric analysis relative to control; assay type: functional
CCRF-CEM [4] = assay: Cytotoxicity against human CCRF-CEM cells assessed as mitochondrial membrane depolarization at 10 uM after 6 hrs by JC-1 red/green staining-based flow cytometry analysis (reference value: 3.3%); assay type: functional
CCRF-CEM [5] = assay: Cytotoxicity against human CCRF-CEM cells assessed as mitochondrial membrane depolarization at 10 uM by JC-1 red/green staining-based flow cytometry analysis; assay type: functional, cell-based; details: TDE = time-dependent effect
CCRF-CEM [6] = assay: Induction of apoptosis in human CCRF-CEM cells assessed as necrotic cells at 10 uM after 72 hrs by measuring phosphatidylserine translocation using annexin V-FITC/propidium iodide staining-based flow cytometric analysis (reference value: 0.4%); assay type: functional
CCRF-CEM [7] = assay: Induction of apoptosis in human CCRF-CEM cells assessed as late apoptotic cells at 10 uM after 72 hrs by measuring phosphatidylserine translocation using annexin V-FITC/propidium iodide staining-based flow cytometric analysis (reference value: 0.1%); assay type: functional
CCRF-CEM [8] = assay: Induction of apoptosis in human CCRF-CEM cells using fluorogenic substrate assessed as caspase 3 activation at 1 uM after 8 hrs by measuring viable cells using flow cytometric analysis (reference value: 96.1%)
CCRF-CEM [9] = assay: Induction of apoptosis in human CCRF-CEM cells assessed as early apoptotic cells at 10 uM after 72 hrs by measuring phosphatidylserine translocation using annexin V-FITC/propidium iodide staining-based flow cytometric analysis (reference value: 0.8%); assay type: functional
CCRF-CEM [10] = assay: Cytotoxicity against human CCRF-CEM cells assessed as mitochondrial membrane depolarization at 10 uM after 8 hrs by JC-1 red/green staining-based flow cytometry analysis (reference value: 3.3%); assay type: functional
CCRF-CEM [11] = assay: Induction of apoptosis in human CCRF-CEM cells assessed as caspase 3 activation at 10 uM after 8 hrs by measuring necrotic cells using flow cytometric analysis relative to control; assay type: functional
CCRF-CEM [12] = assay: Cytotoxicity against human CCRF-CEM cells assessed as intact mitochondrial membrane potential at 10 uM after 6 hrs by JC-1 red/green staining-based flow cytometry analysis (reference value: 96.7%); assay type: functional
CCRF-CEM [13] = assay: Induction of apoptosis in human CCRF-CEM cells using fluorogenic substrate assessed as caspase 3 activation at 10 uM after 8 hrs by measuring early apoptotic cells using flow cytometric analysis (reference value: 3.9%); assay type: functional
CCRF-CEM [14] = assay: Induction of apoptosis in human CCRF-CEM cells assessed as viable cells at 10 uM after 72 hrs by measuring phosphatidylserine translocation using annexin V-FITC/propidium iodide staining-based flow cytometric analysis (reference value: 98.7%); assay type: functional; details: read-out: Activity
CCRF-CEM [15] = assay: Cytotoxicity against human CCRF-CEM cells assessed as intact mitochondrial membrane potential at 10 uM after 8 hrs by JC-1 red/green staining-based flow cytometry analysis (reference value: 96.7%); assay type: functional
CCRF-CEM [16] = assay: Induction of apoptosis in human CCRF-CEM cells assessed as necrotic cells at 50 uM after 72 hrs by measuring phosphatidylserine translocation using annexin V-FITC/propidium iodide staining-based flow cytometric analysis (reference value: 0.4%); assay type: functional
CCRF-CEM [17] = assay: Induction of apoptosis in human CCRF-CEM cells assessed as late apoptotic cells at 50 uM after 72 hrs by measuring phosphatidylserine translocation using annexin V-FITC/propidium iodide staining-based flow cytometric analysis (reference value: 0.1%); assay type: functional
CCRF-CEM [18] = assay: Induction of apoptosis in human CCRF-CEM cells assessed as early apoptotic cells at 50 uM after 72 hrs by measuring phosphatidylserine translocation using annexin V-FITC/propidium iodide staining-based flow cytometric analysis (reference value: 0.8%); assay type: functional
CCRF-CEM [19] = assay: Induction of apoptosis in human CCRF-CEM cells assessed as viable cells at 50 uM after 72 hrs by measuring phosphatidylserine translocation using annexin V-FITC/propidium iodide staining-based flow cytometric analysis (reference value: 98.7%); assay type: functional; details: read-out: Activity
CCRF-CEM [20] = assay: Cytotoxicity against human CCRF-CEM cells assessed as mitochondrial membrane depolarization at 50 uM after 8 hrs by JC-1 red/green staining-based flow cytometry analysis (reference value: 3.3%); assay type: functional
CCRF-CEM [21] = assay: Induction of apoptosis in human CCRF-CEM cells assessed as caspase 3 activation at 50 uM after 8 hrs by measuring necrotic cells using flow cytometric analysis relative to control; assay type: functional
Outline: (§2)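 CEM cells were seeded at 50,000 per well in RPMI with 10% FBS and exposed for 8 h at 37 °C, with CCCP (50 µM) as positive control and untreated and 1% DMSO controls. Cells were labelled with NucView 488 caspase-3/7 live-cell fluorogenic substrate. Green-positive cells were counted by flow cytometry (FL1 vs FL2 dot plots), about 10,000 events per sample, in triplicate.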

CCRF-CEM [22] = assay: Induction of apoptosis in human CCRF-CEM cells using fluorogenic substrate assessed as caspase 3 activation at 50 uM after 8 hrs by measuring early apoptotic cells using flow cytometric analysis (reference value: 6.1%); assay type: functional; outline: as §2
CCRF-CEM [23] = assay: Induction of apoptosis in human CCRF-CEM cells using fluorogenic substrate assessed as caspase 3 activation at 50 uM after 8 hrs by measuring viable cells using flow cytometric analysis (reference value: 93.9%); assay type: functional; outline: as §2
CCRF-CEM [24] = assay: Induction of apoptosis in human CCRF-CEM cells using fluorogenic substrate assessed as caspase 3 activation at 50 uM after 8 hrs by measuring late apoptotic cells using flow cytometric analysis relative to control; assay type: functional; outline: as §2
CCRF-CEM [25] = assay: Cytotoxicity against human CCRF-CEM cells assessed as intact mitochondrial membrane potential at 50 uM after 8 hrs by JC-1 red/green staining-based flow cytometry analysis (reference value: 96.7%); assay type: functional

Row | Structure (SMILES) | IC50 [1] [µM] | IC50 (CCRF-CEM [2]) [µM] | IC50 (Ramos) [µM] | IC50 (HS27) [µM] | IC50 (Jurkat) [µM] | other results
1 | CCC(=O)c1cc(O)c2ccccc2c1O | 2.02 | 3.95 | 2.49 | 18 | 4.54 | –
2 | CCCCCCCCCCCC(=O)c1cc(O)c2ccccc2c1O | 5.8 | 5.99 | 0.98 | 43.8 | 6.56 | Activity (CCRF-CEM [3]): 0%; Activity (CCRF-CEM [4]): 36.8%; Activity (CCRF-CEM [5]): tde; Activity (CCRF-CEM [6]): 3%; Activity (CCRF-CEM [7]): 3.7%; Activity (CCRF-CEM [8]): 64.8%; Activity (CCRF-CEM [9]): 92.8%; Activity (CCRF-CEM [10]): 62.3%; Activity (CCRF-CEM [11]): 0%; Activity (CCRF-CEM [12]): 63.2%; Activity (CCRF-CEM [13]): 35.2%; viability at 10 µM (CCRF-CEM [14]): 0.5%; Activity (CCRF-CEM [15]): 37.7%
3 | COc1ccc(C(=O)c2cc(O)c3ccccc3c2O)cc1 | 0.88 | 0.01 | 0.66 | 4.97 | 2.78 | –
4 | CC(=O)c1cc(O)c2ccccc2c1O | 5.09 | 5.24 | 0.75 | 9.87 | 5.6 | –
5 | Cc1ccc(C(=O)c2cc(O)c3ccccc3c2O)cc1 | 2.41 | 0.74 | 0.52 | 4.37 | 3.35 | –
6 | O=C(c1ccccc1)c1cc(O)c2ccccc2c1O | 2.58 | 5.44 | 4.13 | 8.3 | 6.35 | –
7 | C/C=C/C(=O)c1cc(O)c2ccccc2c1O | 4.63 | 3.19 | 4.25 | 37.1 | 6.24 | Activity (CCRF-CEM [16]): 19.8%; Activity (CCRF-CEM [17]): 0.4%; Activity (CCRF-CEM [18]): 1.3%; viability at 50 µM (CCRF-CEM [19]): 78.6%
8 | N#CC(C#N)=NNc1cccc(Cl)c1 [CARBONYL CYANIDE M-CHLOROPHENYLHYDRAZONE] | – | – | – | – | – | Activity (CCRF-CEM [20]): 100%; Activity (CCRF-CEM [21]): 0%; Activity (CCRF-CEM [22]): 32.6%; Activity (CCRF-CEM [23]): 66.3%; Activity (CCRF-CEM [24]): 1.1%; Activity (CCRF-CEM [25]): 0%
